According to ChEMBL document CHEMBL1208718, “Rational design of a novel peripherally-restricted, orally active CB(1) cannabinoid antagonist containing a 2,3-diarylpyrrole motif” (Bioorg Med Chem Lett, 2010):
Blank lines part the entries; values can stand above or below the molecule they belong to.

Columns and labels:
[1] = target: T1, Cannabinoid receptor 2 (Rattus norvegicus) (UniProt Q9QZN9); test: Binding affinity to CB2 receptor in rat spleen homogenates at 1 uM; format: tissue-based
T1 sequence (whole entry): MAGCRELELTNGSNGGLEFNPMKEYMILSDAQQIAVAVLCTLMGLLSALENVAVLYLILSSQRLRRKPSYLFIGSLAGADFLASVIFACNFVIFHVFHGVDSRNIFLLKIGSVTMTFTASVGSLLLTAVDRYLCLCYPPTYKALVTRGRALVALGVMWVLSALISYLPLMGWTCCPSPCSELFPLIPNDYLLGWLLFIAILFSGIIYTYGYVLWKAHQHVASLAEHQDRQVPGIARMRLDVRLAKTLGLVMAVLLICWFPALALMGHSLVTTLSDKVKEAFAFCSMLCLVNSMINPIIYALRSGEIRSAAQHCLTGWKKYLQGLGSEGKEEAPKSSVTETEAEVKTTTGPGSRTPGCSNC

Mus musculus [2] = test: Ex vivo displacement of [3H]CP-55940 from mouse brain homogenates without cerebellum at 10 mg/kg, iv after 30 mins; format: functional
How it was run: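 Mice dosed iv at 10 mg/kg and killed by decapitation 30 min later. Brain homogenized without cerebellum, and inhibition of [3H]-CP55940 binding measured in the homogenate.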

Cannabinoid receptor 1 [3] = target: Cannabinoid receptor 1 (Rattus norvegicus, UniProt P20272); test: Binding affinity to CB1 receptor in rat brain synaptosomal membranes; format: cell membranes
Chain of Cannabinoid receptor 1 (Rattus norvegicus, UniProt P20272) (P20272 whole entry): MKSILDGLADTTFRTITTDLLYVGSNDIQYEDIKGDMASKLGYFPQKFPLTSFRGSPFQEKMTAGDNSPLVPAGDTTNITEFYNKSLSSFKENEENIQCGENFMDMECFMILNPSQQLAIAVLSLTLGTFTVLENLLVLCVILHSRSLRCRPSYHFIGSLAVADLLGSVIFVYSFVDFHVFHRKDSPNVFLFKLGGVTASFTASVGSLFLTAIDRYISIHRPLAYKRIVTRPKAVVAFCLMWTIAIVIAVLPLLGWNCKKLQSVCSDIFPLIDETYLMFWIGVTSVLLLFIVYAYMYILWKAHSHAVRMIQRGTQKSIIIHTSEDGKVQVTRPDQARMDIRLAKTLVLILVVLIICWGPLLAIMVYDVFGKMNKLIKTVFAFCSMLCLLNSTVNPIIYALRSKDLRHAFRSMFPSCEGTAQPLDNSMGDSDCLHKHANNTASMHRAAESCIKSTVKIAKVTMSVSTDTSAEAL

Mus musculus [4] = test: Reversal of CP-55940-induced hypothermia in po dosed mouse; format: functional
How it was run: (§1)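 Mice dosed orally with antagonist, then challenged with CP55940 0.3 mg/kg ip to induce hypothermia. Reversal scored as DE50 (mg/kg po) or as % reversal at a single oral dose.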

Mus musculus [5] = test: Reversal of CP-55940-induced inhibition of intestinal transit in po dosed mouse; format: functional
How it was run: (§2)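 Mice dosed orally with antagonist, then given CP55940 0.15 mg/kg ip to inhibit intestinal transit. Reversal scored as DE50 (mg/kg po) or as % reversal at a single oral dose.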

Mus musculus [6] = test: Reversal of CP-55940-induced hypothermia in po dosed mouse at 30 mg/kg, po; format: functional; how it was run: as §1
Mus musculus [7] = test: Reversal of CP-55940-induced inhibition of intestinal transit in mouse at 10 mg/kg, po; format: functional; parameters: scale not given: the % may be the effect or the level left; how it was run: as §2
Cannabinoid receptor 1 [8] = target: T2, Cannabinoid receptor 1 (Homo sapiens, UniProt P21554); test: Antagonist activity at CB1 receptor in forskolin-stimulated human U373-MG cells assessed as inhibition of CP-55940-induced cAMP accumulation; format: functional, cell-based, U-373MG ATCC
T2 sequence (P21554 whole entry): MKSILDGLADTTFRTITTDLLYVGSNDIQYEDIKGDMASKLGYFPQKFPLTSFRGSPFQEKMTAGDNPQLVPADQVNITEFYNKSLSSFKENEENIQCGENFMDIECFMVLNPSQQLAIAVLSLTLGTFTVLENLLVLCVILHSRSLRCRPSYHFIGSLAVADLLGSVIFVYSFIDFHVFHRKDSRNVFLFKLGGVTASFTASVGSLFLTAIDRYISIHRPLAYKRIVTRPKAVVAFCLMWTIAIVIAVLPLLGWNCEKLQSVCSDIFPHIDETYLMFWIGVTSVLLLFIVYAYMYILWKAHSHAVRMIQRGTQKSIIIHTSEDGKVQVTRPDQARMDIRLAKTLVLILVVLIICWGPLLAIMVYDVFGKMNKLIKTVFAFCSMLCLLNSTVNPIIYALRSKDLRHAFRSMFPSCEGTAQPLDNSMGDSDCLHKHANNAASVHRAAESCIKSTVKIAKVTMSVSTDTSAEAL
How it was run: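 Human U373-MG cells; forskolin-stimulated cAMP accumulation was inhibited with CP55940, and the antagonist was tested over a range of concentrations for reversal of that inhibition. The EC50 was derived from the concentration–response.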

Liver microsomes [9] = test: Metabolic stability in human liver microsomes at 5 uM after 10 mins by HPLC analysis in presence of NADPH; format: ADME, Microsome
How it was run: (§3)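 Hepatic microsomal fractions from mouse, rat and human were used at 1 mg/mL microsomal protein, with 10 min incubation of substrate.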

Liver microsomes [10] = test: Metabolic stability in rat liver microsomes at 5 uM after 10 mins by HPLC analysis in presence of NADPH; format: ADME, Microsome; how it was run: as §3
[11] = Metabolic stability in mouse liver microsomes at 5 uM after 10 mins by HPLC analysis in presence of NADPH; format: ADME, Microsome; how it was run: as §3
Cannabinoid receptor 1 [12] = target: T2, Cannabinoid receptor 1; test: Inhibition of human recombinant CB1 receptor expressed in CHO cells; format: cell-based
[13] = Cmax in Swiss CD1 mouse at 10 mg/kg, po after 2 hrs; format: ADME, organism-based; parameters: dose 10 mg/kg, route oral; settings: in vivo
How it was run: (§4)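 Male Swiss CD1 mice received a single oral 10 mg/kg dose. Drug levels were measured in plasma (ng/mL) and brain (ng/g tissue) over 24 h.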

[14] = Oral bioavailability in Swiss CD1 mouse at 10 mg/kg; settings: in vivo
[15] = Drug level in Swiss CD1 mouse brain assessed per gram of tissue at 10 mg/kg, po after 6 hrs; format: ADME, organism-based; parameters: dose 10 mg/kg, route oral; settings: read-out: Drug uptake; how it was run: as §4
[16] = AUC (0 to 24 hrs) ratio in brain to plasma of Swiss CD1 mouse at 10 mg/kg, po; format: ADME, organism-based; parameters: dose 10 mg/kg, route oral

SMILES: N#CCCn1c(C(=O)N2CCC(C(N)=O)(N3CCCCC3)CC2)cc(-c2ccc(Cl)cc2Cl)c1-c1ccc(Cl)cc1
inhibition [1]: 18%
inhibition in vivo at 10 mg/kg (Mus musculus [2]): 39%
IC50 (Cannabinoid receptor 1 [3]): 8 nM

SMILES: Cn1c(C(=O)N2CCC(C(N)=O)(N3CCOCC3)CC2)cc(-c2ccc(Cl)cc2Cl)c1-c1ccc(Cl)cc1
inhibition [1]: 42%
inhibition in vivo at 10 mg/kg (Mus musculus [2]): 32%
IC50 (Cannabinoid receptor 1 [3]): 34 nM

SMILES: Cn1c(C(=O)N2CCC(C(N)=O)(c3ccccc3)CC2)cc(-c2ccc(Cl)cc2Cl)c1-c1ccc(Cl)cc1
inhibition [1]: 17%
inhibition in vivo at 10 mg/kg (Mus musculus [2]): 86%
IC50 (Cannabinoid receptor 1 [3]): 0.7 nM

inhibition [1]: 14%
IC50 (Cannabinoid receptor 1 [3]): 180 nM
SMILES: NC(=O)C1(N2CCCCC2)CCN(C(=O)c2cc(-c3ccc(Cl)cc3Cl)c(-c3ccc(Cl)cc3)n2CCC(=O)O)CC1

inhibition [1]: 52%
IC50 (Cannabinoid receptor 1 [3]): 160 nM
SMILES: CC(C)(CCCn1c(C(=O)N2CCC(C(N)=O)(N3CCCCC3)CC2)cc(-c2ccc(Cl)cc2Cl)c1-c1ccc(Cl)cc1)C(=O)O

SMILES: CS(=O)(=O)CCn1c(C(=O)N2CCC(C(N)=O)(N3CCCCC3)CC2)cc(-c2ccc(Cl)cc2Cl)c1-c1ccc(Cl)cc1
inhibition [1]: 26%
inhibition in vivo at 10 mg/kg (Mus musculus [2]): 19%
IC50 (Cannabinoid receptor 1 [3]): 0.4 nM

SMILES: Cc1c(C(=O)NN2CCCCC2)nn(-c2ccc(Cl)cc2Cl)c1-c1ccc(Cl)cc1 [RIMONABANT]
ED50 (Mus musculus [4]): 0.6 mg/kg
inhibition [1]: 66%
inhibition in vivo at 10 mg/kg (Mus musculus [2]): 100%
ED50 (Mus musculus [5]): 1 mg/kg

SMILES: CS(=O)(=O)NCCCn1c(C(=O)N2CCC(C(N)=O)(N3CCCCC3)CC2)cc(-c2ccc(Cl)cc2Cl)c1-c1ccc(Cl)cc1
Activity (Mus musculus [6]): 1%
inhibition [1]: 16%
inhibition in vivo at 10 mg/kg (Mus musculus [2]): 18%
IC50 (Cannabinoid receptor 1 [3]): 1.4 nM
Activity (Mus musculus [7]): 51%

SMILES: CS(=O)(=O)NCCCn1c(C(=O)N2CCC(C(N)=O)(N3CCC(F)(F)CC3)CC2)cc(-c2ccc(Cl)cc2Cl)c1-c1ccc(Cl)cc1
EC50 (Cannabinoid receptor 1 [8]): 15 nM
Activity (Mus musculus [6]): 0%
Stability (Liver microsomes [9]): Stable
Stability (Liver microsomes [10]): Stable
Stability [11]: Stable
IC50 (Cannabinoid receptor 1 [12]): 1.4 nM
Cmax [13]: 570 ng/mL
bioavailability [14]: 37%
inhibition [1]: 39%
concentration at 6 h [15]: 6.4 ng/g
inhibition in vivo at 10 mg/kg (Mus musculus [2]): 28%
ED50 (Mus musculus [5]): 2.4 mg/kg
Kp [16]: 0.01
IC50 (Cannabinoid receptor 1 [3]): 1 nM

SMILES: CC1(C)CCN(C2(C(N)=O)CCN(C(=O)c3cc(-c4ccc(Cl)cc4Cl)c(-c4ccc(Cl)cc4)n3CCCNS(C)(=O)=O)CC2)CC1
Activity (Mus musculus [6]): 0%
inhibition [1]: 27%
inhibition in vivo at 10 mg/kg (Mus musculus [2]): 33%
ED50 (Mus musculus [5]): 4.1 mg/kg
IC50 (Cannabinoid receptor 1 [3]): 4.3 nM

SMILES: Cn1c(C(=O)N2CCC(C(N)=O)(N3CCCCC3)CC2)cc(-c2ccc(Cl)cc2Cl)c1-c1ccc(Cl)cc1
inhibition [1]: 48%
inhibition in vivo at 10 mg/kg (Mus musculus [2]): 96%
IC50 (Cannabinoid receptor 1 [3]): 0.2 nM
